Screening data (PubChem BioAssay)
Efflux pump mplx – inhibitors of Candida antifungal efflux pumps expressed in yeast; S. cerevisiae Candida pump triplex, Nile Red efflux; inhibition, % at 10 µM; actives 0.44% (n = 330,000); AID 485275;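 active = plate passing quality check with inhibition over a set limit, or well fluorescence over plate mean plus 4 SD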;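 note: Nile Red retained in pooled yeast measured as flow cytometry median fluorescence; 0% = buffer negative control and 100% = Enniatin B positive control; higher means more Nile Red kept so more efflux inhibition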
HDAC3 inhib – inhibitors of human histone deacetylase 3; inhibition, % at 8.3 µM; O15379; actives 0.15% (n = 320,000); recombinant HDAC3, fluorogenic peptide/trypsin coupled, fluorescence; AID 2718; in the data active = inhibition above about 26%, passing the limit was not always enough; inconclusive = no clear call, values can overlap the other calls
Target sequence (O15379 whole entry, looked up): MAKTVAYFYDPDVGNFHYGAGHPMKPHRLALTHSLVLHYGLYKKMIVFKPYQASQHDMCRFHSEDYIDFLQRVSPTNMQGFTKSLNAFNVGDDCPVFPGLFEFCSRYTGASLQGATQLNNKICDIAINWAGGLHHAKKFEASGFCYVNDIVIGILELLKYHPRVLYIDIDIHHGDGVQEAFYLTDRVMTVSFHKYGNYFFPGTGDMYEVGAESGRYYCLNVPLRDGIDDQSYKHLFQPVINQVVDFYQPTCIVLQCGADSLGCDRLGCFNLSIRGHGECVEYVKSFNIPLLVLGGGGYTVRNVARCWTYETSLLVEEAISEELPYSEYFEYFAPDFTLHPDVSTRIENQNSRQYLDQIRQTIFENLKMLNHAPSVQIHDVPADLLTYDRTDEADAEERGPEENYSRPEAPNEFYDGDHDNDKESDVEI
Yeast superoxide – caloric restriction mimetics inhibiting age-related superoxide in yeast; S. cerevisiae aged cells, superoxide DHE fluorescence; hits give low values; superoxide response (% of plate mean), % at 10 µM; actives 0.18% (n = 330,000); AID 2690;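 active = superoxide response under a set limit, about three screen SD below normal, cut at about 65% in these data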;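 note: yeast aged for seven days with compound at 30 °C before DHE staining; 100% = average MFI of all compound-treated wells on the plate with controls excluded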
Tb MetRS inh – Trypanosoma brucei MetRS inhibition | inhibition, % at 11.9 µM | actives 0.4% (n = 360,000) | purified T. brucei MetRS, ATP depletion, Kinase-Glo luminescence | AID 624268;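 active = inhibition above a per-plate cutoff of the control wells' mean inhibition plus 3 SD, cut at about 5.5% in these data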;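 note: 0% = DMSO wells median and 100% = median of wells with control inhibitor compound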
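Test system – parasite MetRS enzyme · Reagent – substrates ATP, L-methionine and bulk Escherichia coli tRNA · Doses – 11.9 µM compound single dose, 0.9% DMSO · Times – 15 min enzyme-compound preincubation, 2 h reaction, 10 min detection, 25 °C · Signal – Kinase-Glo luminescence, ATP depletion format · Controls – DMSO-only wells as low control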
IDE cell inh – inhibitors of human insulin-degrading enzyme in cells; AID 434962; inhibition, % at 5.59 µM; P14735; actives 0.41% (n = 320,000); HEK cells, FAbetaB cleavage, fluorescence polarization;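 active = percent inhibition above the average of all tested compounds plus 3 SD, set per screening campaign, cut at about 16% in these data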;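 note: IDE supplied by intact live HEK cells; FP after avidin binding of uncleaved biotin substrate so inhibition keeps polarization high; 0% = DMSO wells and 100% = 60 µM reference IDE inhibitor Ii1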
IDE cell activ – activators of human insulin-degrading enzyme in cells; AID 493087; actives 0.073% (n = 340,000); HEK cells, FAbeta-B cleavage, fluorescence polarization; 0% vehicle, 100% cell-free pure enzyme wells; activation, % at 5.96 µM; P14735;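 active = activation above the mean of all tested compounds plus 3 SD, set per screening campaign, cut at about 17% in these data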
* hit, by the source's call. This is a sample that favours compounds with a hit; in the whole collection about 1.4% have one here.

Screening O=C(Nc1cccc2cccnc12)c1csc(COCCO)n1 returned Tb MetRS inh 0.0.
For O=S(=O)(Cc1ccccc1)N1CCc2ccccc21 the results were Efflux pump mplx 2.7*, HDAC3 inhib 2.2, Yeast superoxide 98.6 and IDE cell inh 1.8.
For CCCN1C=CC(=C/C=C(\C#N)C(=O)OCC)C=C1 the results were Efflux pump mplx 0.4, HDAC3 inhib 30.4*, Yeast superoxide 119.2 and IDE cell inh 101.3*.
For O=C(O)c1cc(-c2ccc(/C=c3\sc4nc5ccc(Br)cc5n4c3=O)o2)ccc1Cl the results were Efflux pump mplx 1.6*, HDAC3 inhib 5.4, Yeast superoxide 95.4 and IDE cell inh 1.2.
For COc1ccc(C(C)(O)c2nc(-c3csc4ccccc34)cs2)cc1 (stereo unspecified) the results were Tb MetRS inh 0.2.
Screening O=C(OC1CCOC1=O)C1CCN(S(=O)(=O)c2ccccc2)CC1 (stereo unspecified) returned Efflux pump mplx 0.0, HDAC3 inhib -4.5, Yeast superoxide 113.0, Tb MetRS inh 0.3, IDE cell inh -0.2 and IDE cell activ -2.6.
Screening O=C(O)C1CCC(C(=O)O)SS1 (stereo unspecified) returned Tb MetRS inh -0.2 and IDE cell activ 3.9.
For O=C1c2cccc3c([N+](=O)[O-])ccc(c23)C(=O)N1c1nccs1 the results were Efflux pump mplx 1.2*, HDAC3 inhib 2.4, Yeast superoxide 112.7, Tb MetRS inh -0.2, IDE cell inh 22.9* and IDE cell activ -6.0.
`O=C(Oc1ccc2cc(Br)ccc2c1)N1CCCCCC1` gave Efflux pump mplx 0.4, HDAC3 inhib 5.1, Yeast superoxide 57.7* and IDE cell inh 1.1.
O=C(N/N=C/c1cccnc1)c1cc(-c2ccccc2Cl)nc2ccccc12 was read as Efflux pump mplx 0.0, HDAC3 inhib 9.1, Yeast superoxide 81.2, Tb MetRS inh 7.1*, IDE cell inh 6.8 and IDE cell activ 1.6.
Screening Cc1c(C(=O)O)oc2ccc(S(=O)(=O)NCc3ccc(F)cc3)cc12 returned Efflux pump mplx -0.7, HDAC3 inhib 1.0, Yeast superoxide 74.8, Tb MetRS inh -0.7, IDE cell inh 0.2 and IDE cell activ 5.1.
Screening COC(=O)C1=C(N)Oc2cc(C)n(CC3CCCO3)c(=O)c2C1c1ccc(Cl)c(Cl)c1 (stereo unspecified) returned Efflux pump mplx 0.0, HDAC3 inhib -0.3, Yeast superoxide 110.9, Tb MetRS inh 38.4*, IDE cell inh -0.5 and IDE cell activ 6.3.
O=C(O/N=C(/c1ccccc1)c1ccncc1)c1ccc(F)cc1 was read as Efflux pump mplx 0.1, HDAC3 inhib 30.9*, Yeast superoxide 107.6, Tb MetRS inh -0.4 and IDE cell inh 2.4.
For O=C(CSc1nncs1)NC(=O)NC1CCCC1 the results were Efflux pump mplx -0.1, HDAC3 inhib 2.2, Yeast superoxide 89.6, Tb MetRS inh -0.6, IDE cell inh -0.1 and IDE cell activ -0.7.
`COc1ccc(OC)c(CN2C(=O)c3ccccc3C2c2nnnn2-c2ccc3c(c2)OCCO3)c1` (stereo unspecified) gave Tb MetRS inh -2.3.
CN(c1ccccc1)S(=O)(=O)c1cccc(NC(=O)COc2cccc([N+](=O)[O-])c2)c1 was read as Efflux pump mplx -0.1, HDAC3 inhib 7.8, Yeast superoxide 95.8, Tb MetRS inh -0.3, IDE cell inh 3.8 and IDE cell activ 17.8*.
`Cc1cc(C=O)c2c(c1)C=CC1(Oc3ccccc3C(=O)N1C)O2` (stereo unspecified) gave Efflux pump mplx -0.2, HDAC3 inhib -1.7, Yeast superoxide 79.3 and IDE cell inh 25.2*.
Cc1cc(C)n(CC(O)COc2ccc(Cl)cc2Cl)n1 (stereo unspecified) was read as Efflux pump mplx 0.1, HDAC3 inhib -2.4, Yeast superoxide 100.9, Tb MetRS inh 1.8, IDE cell inh -8.7 and IDE cell activ -0.5.
`Cc1nc2c3ccccc3nc(NNC(=O)CCC(=O)N3CCCC(C)C3)n2n1` (stereo unspecified) gave Efflux pump mplx 0.0, HDAC3 inhib -2.8, Yeast superoxide 101.3, Tb MetRS inh 0.7, IDE cell inh 8.7 and IDE cell activ -5.3.
`COc1ccc(NS(=O)(=O)c2cc(NC(=O)c3nc4nc(C)cc(C)n4n3)ccc2C)cc1` gave Efflux pump mplx -0.1, HDAC3 inhib 4.8, Yeast superoxide 105.5, Tb MetRS inh -0.5, IDE cell inh 0.0 and IDE cell activ 1.3.
Screening COc1ccc(C)cc1NC(=O)CSc1nnc(-c2ccco2)n1Cc1ccco1 returned Efflux pump mplx -0.1, HDAC3 inhib 2.4, Yeast superoxide 98.1, Tb MetRS inh -1.5, IDE cell inh 6.5 and IDE cell activ 2.5.
`CCOC(=O)c1cnc(SC)nc1Oc1cccc(NS(=O)(=O)c2ccc(Cl)cc2)c1` gave Efflux pump mplx 0.2, HDAC3 inhib -2.5, Yeast superoxide 90.8, Tb MetRS inh -0.6, IDE cell inh 6.9 and IDE cell activ 0.9.
`CCCN1C(=O)/C(=C\C=C2\N(CC)c3ccccc3C2(C)C)SC1=S` gave Tb MetRS inh -0.6 and IDE cell activ -72.8.
For CN1CCN(C2=C(Cl)C(=O)c3ccccc3C2=O)CC1 the results were Tb MetRS inh 0.7 and IDE cell activ 0.5.
`Cc1ccc(N(CCC(=O)Nc2nnc(C3CC3)s2)S(=O)(=O)c2ccccc2)cc1` gave Efflux pump mplx 10.2*, HDAC3 inhib 0.7, Yeast superoxide 89.6 and IDE cell inh -1.3.
Screening COc1ccccc1C(=O)O/N=C(\c1ccccc1)c1ccncc1 returned Efflux pump mplx 0.9, HDAC3 inhib -1.9, Yeast superoxide 103.3, Tb MetRS inh -0.2, IDE cell inh 6.6 and IDE cell activ 2.9.
COc1ccc(/C=C/C(=O)NC(=S)NNC(=O)c2cnccn2)cc1 was read as Efflux pump mplx 0.1, HDAC3 inhib -0.2, Yeast superoxide 30.8*, Tb MetRS inh 0.3, IDE cell inh 1.7 and IDE cell activ -0.3.
Screening Oc1ccc(C[C@H]2CN([C@@H](Cc3ccc(O)cc3)CN3CCC[C@@H]3CN3C(=S)NC[C@@H]3Cc3ccccc3)C(=S)N2CC2CCCCCC2)cc1 returned Tb MetRS inh -0.2.
For CCOc1ccc(S(=O)(=O)Nc2ccc(S(=O)(=O)N3CCCCC3)cc2)cc1 the results were Efflux pump mplx 0.1, HDAC3 inhib 7.0, Yeast superoxide 102.4, Tb MetRS inh 0.0, IDE cell inh -4.4 and IDE cell activ 2.8.
